pIC50: −log10 of the molar value. Calls of active or inactive are those of the source. No cut-off for these calls is given here.

Assay [1] deals with T1, NAD-dependent protein deacetylase sirtuin-2 (Homo sapiens) (UniProt Q8IXJ6).
T1 sequence (whole entry): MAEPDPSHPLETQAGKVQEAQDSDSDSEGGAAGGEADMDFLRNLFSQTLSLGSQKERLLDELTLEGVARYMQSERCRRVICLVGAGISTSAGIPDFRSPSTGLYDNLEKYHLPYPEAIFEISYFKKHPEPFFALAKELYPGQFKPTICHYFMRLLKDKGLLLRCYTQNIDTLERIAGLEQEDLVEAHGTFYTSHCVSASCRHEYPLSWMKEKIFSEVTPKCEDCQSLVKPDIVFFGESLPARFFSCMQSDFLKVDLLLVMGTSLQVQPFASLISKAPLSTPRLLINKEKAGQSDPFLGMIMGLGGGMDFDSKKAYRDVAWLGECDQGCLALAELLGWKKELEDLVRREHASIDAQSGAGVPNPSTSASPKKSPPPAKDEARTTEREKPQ
The assay can be described thus: Inhibition of recombinant human C-terminal His-tagged SIRT2 (50 to 389 end residues) expressed in Escherichia coli at 10 uM using p53 derived (379 to 382 residues) fluorogenic peptide substrate RHKK(Ac)-AMC preincubated for 10 mins followed by substrate addition in presence of NAD+ by fluorescence assay relative to control. Summed up: (§1)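 Two-step fluorogenic assay with p53 379–382 RHKK(Ac)-AMC. Compound (from 10 mM DMSO stock) preincubated ~10 min with human SIRT before substrate addition. Developer then releases fluorophore, read at ex 360/em 460 nm.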

The target of assay [2] is T2, NAD-dependent protein deacetylase sirtuin-2 (Homo sapiens, UniProt Q8IXJ6).
T2 sequence (Q8IXJ6 whole entry): T1 sequence (whole entry)
Put plainly: Inhibition of recombinant human C-terminal His-tagged SIRT2 (50 to 389 end residues) expressed in Escherichia coli using p53 derived (379 to 382 residues) fluorogenic peptide substrate RHKK(Ac)-AMC preincubated for 10 mins followed by substrate addition in presence of NAD+ by fluorescence assay. The method in brief: as §1

Assay [3] has as its target T3, NAD-dependent protein deacetylase sirtuin-1 (Homo sapiens, UniProt Q96EB6).
T3 sequence (Q96EB6 whole entry): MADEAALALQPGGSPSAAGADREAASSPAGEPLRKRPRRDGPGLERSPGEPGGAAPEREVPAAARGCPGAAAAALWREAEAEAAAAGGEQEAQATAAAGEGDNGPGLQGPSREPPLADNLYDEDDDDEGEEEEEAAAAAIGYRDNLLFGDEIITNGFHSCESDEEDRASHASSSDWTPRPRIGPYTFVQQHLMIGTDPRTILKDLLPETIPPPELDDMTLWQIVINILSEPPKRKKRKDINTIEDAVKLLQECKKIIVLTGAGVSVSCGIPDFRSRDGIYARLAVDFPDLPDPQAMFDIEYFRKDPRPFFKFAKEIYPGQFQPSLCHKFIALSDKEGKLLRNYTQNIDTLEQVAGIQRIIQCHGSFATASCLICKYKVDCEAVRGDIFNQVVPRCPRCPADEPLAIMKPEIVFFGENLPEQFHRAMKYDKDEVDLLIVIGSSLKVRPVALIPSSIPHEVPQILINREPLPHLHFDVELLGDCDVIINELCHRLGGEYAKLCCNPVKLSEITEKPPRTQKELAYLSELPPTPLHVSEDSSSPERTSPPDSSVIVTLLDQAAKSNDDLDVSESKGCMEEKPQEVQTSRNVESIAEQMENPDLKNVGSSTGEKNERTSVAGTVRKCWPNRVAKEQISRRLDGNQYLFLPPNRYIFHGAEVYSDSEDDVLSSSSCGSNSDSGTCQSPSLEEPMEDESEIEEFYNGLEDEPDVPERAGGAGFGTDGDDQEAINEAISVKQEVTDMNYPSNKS
The assay can be described thus: Inhibition of recombinant human N-terminal His-tagged SIRT1 (1 to 747 end residues) expressed in Escherichia coli using p53 derived (379 to 382 residues) fluorogenic peptide substrate RHKK(Ac)-AMC preincubated for 10 mins followed by substrate addition in presence of NAD+ by fluorescence assay. Summed up:
as §1

The species named for assay [4] is Homo sapiens. The assay can be described thus: Selectivity ratio of IC50 for recombinant human N-terminal GST-tagged SIRT3 (101 to 399 residues) expressed in Escherichia coli to IC50 for recombinant human C-terminal His-tagged SIRT2 (50 to 389 end residues) expressed in Escherichia coli.
In assay [5] the target is T1, NAD-dependent protein deacetylase sirtuin-2 (Homo sapiens). Put plainly: Inhibition of SIRT2 in human MCF7 cells assessed as increase in alpha-tubulin K40 acetylation level after 24 hrs in presence of TSA by Western blot analysis. The format is cell-based. The method in brief:
(§2)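 MCF-7 cells (ATCC, authenticated) kept in DMEM with 10% FCS, penicillin/streptomycin and 2 mM glutamine at 37 °C under 10% CO2. Treated 24 h with compound at 0, 1, 10, 20, 30 or 50 μM plus 50 nM TSA to block non-sirtuin HDACs. NP40 lysates (20 μg protein, BCA-quantified) run on SDS-PAGE and Western blotted for acetyl-K40 α-tubulin, total α-tubulin and β-actin; ECL detection.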

The species entered for assay [6] is Homo sapiens. Put plainly: Selectivity ratio of IC50 for recombinant human N-terminal His-tagged SIRT1 (1 to 747 end residues) expressed in Escherichia coli to IC50 for recombinant human C-terminal His-tagged SIRT2 (50 to 389 end residues) expressed in Escherichia coli.
Assay [7] concerns the target T4, NAD-dependent protein deacetylase sirtuin-3, mitochondrial (Homo sapiens, UniProt Q9NTG7).
T4 sequence (Q9NTG7 whole entry): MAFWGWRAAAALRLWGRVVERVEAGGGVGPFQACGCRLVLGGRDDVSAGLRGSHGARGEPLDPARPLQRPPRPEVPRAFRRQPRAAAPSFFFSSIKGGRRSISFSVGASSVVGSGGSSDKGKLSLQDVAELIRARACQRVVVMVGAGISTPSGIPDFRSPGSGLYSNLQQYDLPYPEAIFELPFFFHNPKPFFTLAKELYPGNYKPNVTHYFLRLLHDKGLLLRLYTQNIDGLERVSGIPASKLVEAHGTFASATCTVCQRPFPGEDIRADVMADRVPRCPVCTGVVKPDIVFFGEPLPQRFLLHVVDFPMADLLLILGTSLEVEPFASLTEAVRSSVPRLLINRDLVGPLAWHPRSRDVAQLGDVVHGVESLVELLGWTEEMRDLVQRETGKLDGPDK
The assay can be described thus: Inhibition of recombinant human N-terminal GST-tagged SIRT3 (101 to 399 residues) expressed in Escherichia coli using p53 derived (379 to 382 residues) fluorogenic peptide substrate RHKK(Ac)-AMC) preincubated for 10 mins followed by substrate addition in presence of NAD+ by fluorescence assay.

Assay [8] has as its target T1, NAD-dependent protein deacetylase sirtuin-2 (Homo sapiens). Put plainly: Inhibition of SIRT2 in human MCF7 cells assessed as increase in alpha-tubulin K40 acetylation level at 10 to 50 uM after 24 hrs in presence of TSA by Western blot analysis. Type of assay: cell-based. The method in brief: as §2

Regarding `COc1ccc(CNC2CCc3c(sc4ncn(Cc5c(OC)ccc6ccccc56)c(=O)c34)C2)cc1` (stereo not drawn), the inhibition in assay [1] stood at 96%. In addition, the pIC50 was 6.19 in assay [2] and 3.92 in assay [3].

For `COc1ccc(Cn2cnc3sc4c(c3c2=O)CCC(NC2CCCC2)C4)c2ccccc12` (stereo not drawn), the inhibition in assay [1] is 94%. The pIC50 in assay [2] is 6.14; in assay [3], 4.86.

`COc1ccc2ccccc2c1Cn1cnc2sc3c(c2c1=O)CCC(NCCc1cccnc1)C3` (stereo not drawn): the inhibition in assay [1] was 66%. Also, the pIC50 in assay [2] is 4.99.

Turning to `COc1ccc(Cn2cnc3sc4c(c3c2=O)CCC(NC2CCOCC2)C4)c2ccccc12` (stereo not drawn), the inhibition in assay [1] was 81%. Also, the pIC50 in assay [2] was 5.30.

Turning to `O=c1c2c3c(sc2ncn1Cc1cccc2ccccc12)CC(NCc1cccnc1)CC3` (stereo not drawn), in assay [1], the inhibition was determined as 89%. The pIC50 in assay [2] was 5.52.

In the case of `O=c1c2c3c(sc2ncn1Cc1cccc(-c2ccccc2)c1)CC(NC1CCCC1)CC3` (stereo not drawn), in assay [1], the inhibition is 98%. Moreover, the pIC50 in assay [2] is 5.82.

Consider `COc1ccc(Cn2cnc3sc4c(c3c2=O)CCC(NCc2c(C)noc2C)C4)c2ccccc12` (stereo not drawn), for which the Ratio IC50 came to 31 in the assay filed under Homo sapiens [4] and 222 in the assay listed under Homo sapiens [6]. Moreover, the inhibition result in assay [5] was “Dose-dependent effect”; in assay [1] it was 96%. Also, the pIC50 in assay [2] was 6.24; in assay [7], 4.74; in assay [3], 3.89. Further, in assay [8], the inhibition result was “Active”.

In the case of `O=c1c2c3c(sc2ncn1Cc1cccc2cccnc12)CC(NCc1ccccc1Cl)CC3` (stereo not drawn), the inhibition in assay [1] came out at 85%. For the same compound, in assay [2], the pIC50 was 5.42.

For `O=c1c2c3c(sc2ncn1Cc1cccc2cccnc12)CC(NC1CCCc2ccccc21)CC3` (stereo not drawn), the inhibition in assay [1] stood at 80%. For the same compound, in assay [2], the pIC50 is 5.26.

In the case of `COc1ccccc1CNC1CCc2c(sc3ncn(Cc4cccc5cccnc45)c(=O)c23)C1` (stereo not drawn), in assay [1], the inhibition came to 85%. Besides, the pIC50 in assay [2] was 5.25.

On to `Cc1ccc(NC2CCc3c(sc4ncn(Cc5cccc6cccnc56)c(=O)c34)C2)cc1` (stereo not drawn), for which the inhibition in assay [1] amounted to 78%. Further, the pIC50 in assay [2] is 5.37.

For the compound `N#Cc1ccc(CNC2CCc3c(sc4ncn(Cc5cccc6cccnc56)c(=O)c34)C2)cc1` (stereo not drawn), the Ratio IC50 is over 256 in the assay filed under Homo sapiens [4] and 108 in the assay listed under Homo sapiens [6]. In addition, the inhibition in assay [1] amounted to 97%. Also, the pIC50 in assay [2] is 6.41; in assay [7] it was under 4.00; in assay [3], 4.38.

As for `O=c1c2c3c(sc2ncn1Cc1cccc2cccnc12)CC(Nc1ccc(F)cc1)CC3` (stereo not drawn), the inhibition in assay [1] is 90%. For the same compound, the pIC50 in assay [2] is 6.01.

Take `O=c1c2c3c(sc2ncn1Cc1ccc2ccccc2c1)CC(NCc1ccccc1)CC3` (stereo not drawn): the inhibition in assay [1] came out at 71%. The pIC50 in assay [2] is 5.26.

In the case of `COc1ccc2ccccc2c1Cn1cnc2sc(CCNCc3ccncc3)c(C)c2c1=O`, the inhibition in assay [1] stood at 94%. In addition, in assay [2], the pIC50 is 5.53.

On to `O=c1c2c3c(sc2ncn1Cc1cccc2cccnc12)CC(NCc1ccc(Cl)cc1)CC3` (stereo not drawn), for which, in assay [1], the inhibition amounted to 94%. Also, in assay [2], the pIC50 is 5.90.

`Cc1nn(C)c(C)c1CNC1CCc2c(sc3ncn(Cc4cccc5ccccc45)c(=O)c23)C1` (stereo not drawn): the inhibition in assay [1] was found to be 85%. Further, in assay [2], the pIC50 was 5.38.

Regarding `COc1ccccc1CNC1CCc2c(sc3ncn(Cc4ccc5ccccc5c4)c(=O)c23)C1` (stereo not drawn), the inhibition in assay [1] amounted to 75%. In addition, the pIC50 in assay [2] was 5.37.

Regarding `O=c1c2c3c(sc2ncn1Cc1cccc2ccccc12)CC(NCC1CCCO1)CC3` (stereo not drawn), in assay [1], the inhibition was 67%. Besides, the pIC50 in assay [2] was 4.90.

Regarding `COc1ccc2ccccc2c1Cn1cnc2sc3c(c2c1=O)CCC(NCC1CCCO1)C3` (stereo not drawn), the inhibition in assay [1] turned out to be 90%. In assay [2], the pIC50 is 5.72.

`O=c1c2c3c(sc2ncn1Cc1cccc2ccccc12)CC(NCc1cncnc1)CC3` (stereo not drawn): the inhibition in assay [1] came to 86%. In assay [2], the pIC50 was 5.19.

On to `O=c1c2c3c(sc2ncn1Cc1ccc2ccccc2c1)CC(NCc1ccncc1)CC3` (stereo not drawn), for which the inhibition in assay [1] turned out to be 92%. Also, the pIC50 in assay [2] was 5.50.

In the case of `O=c1c2c3c(sc2ncn1Cc1cccc2cccnc12)CC(NCCC1CCCCC1)CC3` (stereo not drawn), the inhibition in assay [1] is 81%. The pIC50 in assay [2] was 5.23.

In the case of `O=c1c2c3c(sc2ncn1Cc1cccc2cccnc12)CC(NCc1cccc(F)c1)CC3` (stereo not drawn), in assay [1], the inhibition was 94%. In addition, the pIC50 in assay [2] was 5.76.

With `O=c1c2c3c(sc2ncn1Cc1ccc2ccccc2c1)CC(NCCc1cccnc1)CC3` (stereo not drawn), in assay [1], the inhibition is 77%. The pIC50 in assay [2] was 5.06.

In the case of `COc1ccc2ccccc2c1Cn1cnc2sc3c(c2c1=O)CCC(NCC1CCOC1)C3` (stereo not drawn), in assay [1], the inhibition was 85%. In addition, in assay [2], the pIC50 is 5.22.

As to `O=c1c2c3c(sc2ncn1Cc1ccc2ccccc2c1)CC(NCC1CCCCC1)CC3` (stereo not drawn), the inhibition in assay [1] worked out at 87%. Also, the pIC50 in assay [2] is 5.26.

For the compound `COc1ccc(CNC2CCc3c(sc4ncn(Cc5cccc6ccccc56)c(=O)c34)C2)cc1` (stereo not drawn), in assay [1], the inhibition is 78%. The pIC50 in assay [2] is 5.49.

`O=c1c2c3c(sc2ncn1Cc1cccc2cccnc12)CC(NCC1CCCCC1)CC3` (stereo not drawn): in assay [1], the inhibition turned out to be 94%. In assay [2], the negative-log IC50 (pIC50) was 5.61.

Turning to `O=c1c2c3c(sc2ncn1Cc1cccc(-c2ccccc2)c1)CC(NCCN1CCOCC1)CC3` (stereo not drawn), in assay [1], the inhibition is 77%. Besides, the pIC50 in assay [2] was 5.50.

In the case of `COc1ccc2ccccc2c1Cn1cnc2sc3c(c2c1=O)CCC(NCc1ccccn1)C3` (stereo not drawn), in assay [1], the inhibition amounted to 83%. Besides, the pIC50 in assay [2] is 5.51.

Regarding `Cc1nn(C)c(C)c1CNC1CCc2c(sc3ncn(Cc4ccc5ccccc5c4)c(=O)c23)C1` (stereo not drawn), in assay [1], the inhibition is 87%. In addition, in assay [2], the pIC50 is 5.13.

Turning to `O=c1c2c3c(sc2ncn1Cc1cccc(-c2ccccc2)c1)CC(NCCC1CCCCC1)CC3` (stereo not drawn), the inhibition in assay [1] amounted to 90%. Besides, in assay [2], the pIC50 was 5.43.

Source of the values: ChEMBL document CHEMBL4004822, “Thienopyrimidinone Based Sirtuin-2 (SIRT2)-Selective Inhibitors Bind in the Ligand Induced Selectivity Pocket” (J Med Chem, 2017).
